Data from ChEMBL document CHEMBL3421626, “Prenylated benzophenones from Triadenum japonicum” (2015).
In brackets after ≈: the same amount, converted by molar mass. Numbered stars: 1 amine (or outer) side, 2 acyl side, 3 side chain; on linkers, the order of the positions; unused ones are H or OH. Bridge positions count the residues as written; N and C are the ends. Square brackets hold non-standard residues; d marks the D form. Peptide text beside a SMILES is read from it. * marks the point of attachment. hTyr(3S-OH,4S-OH,3'-OSO3H) = N[C@H](C(=O)O)[C@H](O)[C@@H](O)c1ccc(O)c(OS(=O)(=O)O)c1; Orn(4R-OH,5R-OH) = O=C([C@H](C[C@@H](O)[C@@H](O)N[*:3])N[*:1])[*:2]; Pro(3S-OH,4S-Me) = C[C@H]1CN[C@H](C(=O)O)[C@H]1O; X1 = CCCCCOc1ccc(-c2cc(-c3ccc(C(=O)*)cc3)no2)cc1; Gln(3R-OH) = NC(=O)C[C@@H](O)[C@H](N)C(=O)O; Hyp = O=C(O)[C@@H]1C[C@@H](O)CN1

Tests used:
Type in all cases: functional
[1] = system: Escherichia coli; experiment: Antimicrobial activity against Escherichia coli assessed as reduction in bacterial growth incubated for 48 hrs by microbroth dilution method
Method in brief: (§1)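 Panel assay run per a previously reported protocol. Amphotericin B, micafungin, hygromycin B and kanamycin served as control agents across the organism panel.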

[2] = system: Staphylococcus aureus; experiment: Antimicrobial activity against Staphylococcus aureus assessed as reduction in bacterial growth incubated for 48 hrs by microbroth dilution method; method in brief: as §1
[3] = system: Candida albicans; experiment: Antimicrobial activity against Candida albicans IFM62680 assessed as reduction in […] growth incubated for 48 hrs by microbroth dilution method; conditions: IFM62680, 48 h
[4] = system: Micrococcus luteus; experiment: Antimicrobial activity against Micrococcus luteus assessed as reduction in bacterial growth incubated for 48 hrs by microbroth dilution method; method in brief: as §1
[5] = system: Trichophyton mentagrophytes; experiment: Antimicrobial activity against Trichophyton mentagrophytes IFM62679 assessed as reduction in […] growth incubated for 48 hrs by microbroth dilution method; conditions: IFM62679, 48 h; method in brief: as §1
[6] = system: Bacillus subtilis; experiment: Antimicrobial activity against Bacillus subtilis assessed as reduction in bacterial growth incubated for 48 hrs by microbroth dilution method; method in brief: as §1
[7] = system: Aspergillus niger; experiment: Antimicrobial activity against Aspergillus niger IFM62678 assessed as reduction in […] growth incubated for 48 hrs by microbroth dilution method; conditions: IFM62678, 48 h; method in brief: as §1

| SMILES | MIC [1] [µg/mL] | MIC [2] [µg/mL] | MIC [4] [µg/mL] | MIC [6] [µg/mL] | IC50 [3] [µg/mL] | IC50 [5] [µg/mL] | IC50 [7] [µg/mL] |
| --- | --- | --- | --- | --- | --- | --- | --- |
| CN[C@H]1C[C@@H](N)[C@H](O)[C@@H](O[C@@H]2O[C@H](CO)[C@H](O)[C@H]3O[C@@]4(O[C@H]23)O[C@H]([C@H](N)CO)[C@H](O)[C@H](O)[C@H]4O)[C@@H]1O | 2 (≈ 3.79 µM) | 0.5 (≈ 0.948 µM) | 1 (≈ 1.9 µM) | 2 (≈ 3.79 µM) | 3.9 (≈ 7.39 µM) | 1 (≈ 1.9 µM) | 1 (≈ 1.9 µM) |
| CC(C)=CC[C@]12C[C@H]3C[C@@H](C(C)(C)OO)OO[C@]3(C)C[C@](CC=C(C)C)(C1=O)C(O)=C(C(=O)c1ccccc1)C2=O |  |  |  |  | 8 (≈ 14.1 µM) |  |  |
| C[C@@H]1[C@H](O)[C@@H](C)/C=C/C=C/C=C/C=C/C=C/C=C/C=C/[C@H](O[C@@H]2O[C@H](C)[C@@H](O)[C@H](N)[C@@H]2O)C[C@@H]2O[C@](O)(C[C@@H](O)C[C@@H](O)[C@H](O)CC[C@@H](O)C[C@@H](O)CC(=O)O[C@H]1C)C[C@H](O)[C@H]2C(=O)O [AMPHOTERICIN B] | > 31.2 | > 31.2 | > 31.2 | > 31.2 | 1 (≈ 1.08 µM) | 3.9 (≈ 4.22 µM) | 1.8 (≈ 1.95 µM) |

The next lines start with results.

| MIC [1] [µg/mL] | MIC [2] [µg/mL] | MIC [4] [µg/mL] | MIC [6] [µg/mL] | SMILES | IC50 [3] [µg/mL] | IC50 [5] [µg/mL] | IC50 [7] [µg/mL] |
| --- | --- | --- | --- | --- | --- | --- | --- |
| 8 (≈ 15.9 µM) | 16 (≈ 31.8 µM) | 32 (≈ 63.7 µM) | 16 (≈ 31.8 µM) | CC(C)=CC[C@@H]1C[C@@]2(CC=C(C)C)C(=O)C3(CC=C(C)C)C[C@]1(C)[C@]2(O)/C(=C(/O)c1ccccc1)C3=O | 32 (≈ 63.7 µM) | 8 (≈ 15.9 µM) | 16 (≈ 31.8 µM) |
| < 0.1 | < 0.1 | 1 (≈ 2.06 µM) | < 0.1 | NC[C@H]1O[C@H](O[C@H]2[C@H](O)[C@@H](O[C@H]3O[C@H](CO)[C@@H](O)[C@H](N)[C@H]3O)[C@H](N)C[C@@H]2N)[C@H](O)[C@@H](O)[C@@H]1O [KANAMYCIN] | > 62.5 | 7.8 (≈ 16.1 µM) | 31.3 (≈ 64.6 µM) |
| > 62.5 | 0.5 (≈ 0.394 µM) | 7.8 (≈ 6.14 µM) | 0.5 (≈ 0.394 µM) | CCCCCOc1ccc(-c2cc(-c3ccc(C(=O)N[C@H]4C[C@@H](O)[C@@H](O)NC(=O)[C@@H]5[C@@H](O)[C@@H](C)CN5C(=O)[C@H]([C@H](O)CC(N)=O)NC(=O)[C@H]([C@H](O)[C@@H](O)c5ccc(O)c(OS(=O)(=O)O)c5)NC(=O)[C@@H]5C[C@@H](O)CN5C(=O)[C@H]([C@@H](C)O)NC4=O)cc3)no2)cc1 [MICAFUNGIN] (X1-[Orn(4R-OH,5R-OH)]T[Hyp][hTyr(3S-OH,4S-OH,3'-OSO3H)][Gln(3R-OH)][Pro(3S-OH,4S-Me)]; lactam 1-C) | < 0.1 | < 0.1 | < 0.1 |
